Measured values pooled from the literature.
SLC22A1: Solute carrier family 22 member 1 (SLC22A1, Homo sapiens, UniProt O15245)

| SMILES | target or system | assay | system | setting | endpoint | result |
| --- | --- | --- | --- | --- | --- | --- |
| CN(CCC(=O)O)C(=O)c1ccc2c(c1)CC[C@@H]1[C@@H]2CC[C@]2(C)C(c3cncc(F)c3)=CC[C@@H]12 | UDP-glucuronosyltransferase 2B4 (UGT2B4, Homo sapiens, UniProt P06133) | enzyme activity, inhibitor |  |  | IC50 | > 30 µM |
| CN(C(=O)n1cnc(-c2ccc[n+]([O-])c2)c1)C1CCCCC1 | SLC22A1 | transporter uptake, inhibitor | CHO | 1 µg/mL | inhibition | 13% |
| O=C(O)CSc1nnc(Br)n1-c1ccc(C2CC2)c2ccccc12 | SLC22A1 | transporter uptake, inhibitor | MDCK-II | 3 µM, 5 min | inhibition | 36% |
| COc1cc(OC)c2c(=O)cc(-c3ccc(N(C)C)cc3)oc2c1 | HS27 | cell growth or viability, MTT |  | 24 h | CC50 | > 200 µM |
| COc1ccc(CN2C[C@H]3CC[C@@H]4[C@](C)(COC(C)=O)[C@H](OC(C)=O)CC[C@@]4(C)[C@@H]3C[C@@H]2C2=CCOC2=O)cc1 | MRC5 | cell growth or viability, ATP luminescence |  | 25 µM, 72 h | cell death | 56.4% |
| COc1cc(C)c(-c2c(C)cc(OC)c3c(=O)cc(-c4ccccc4Br)oc23)c2oc(-c3ccccc3Br)cc(=O)c12 | HS27 | cell growth or viability, MTT |  | 24 h | CC50 | > 200 µM |
| C[C@@]12COCO[C@@H]1CC[C@]1(C)[C@@H]2CC[C@@H]2CN(Cc3ccc(F)cc3)[C@@H](C3=CCOC3=O)C[C@H]21 | MRC5 | cell growth or viability, ATP luminescence |  | 25 µM, 72 h | cell death | -4.3% |
| C=CCn1c(=O)c2cnc(Nc3ccc(N4CCN(C)CC4)cc3)nc2n1-c1cccc(C(C)(C)O)n1 |  |  | human, plasma | oral, 175 mg, 8 h, single dose | concentration | 213 nM |
| CC(C)CN1C[C@H]2CC[C@@H]3[C@]4(C)COC(C)(C)O[C@@H]4CC[C@@]3(C)[C@@H]2C[C@@H]1C1=CCOC1=O | MRC5 | cell growth or viability, ATP luminescence |  | 25 µM, 72 h | cell death | -4.1% |
| COc1cc(OC)c2c(=O)cc(-c3ccccc3Br)oc2c1 | HS27 | cell growth or viability, MTT |  | 24 h | CC50 | > 200 µM |
| COc1ccc(CN2C[C@H]3CC[C@@H]4[C@](C)(CO)[C@H](O)CC[C@@]4(C)[C@@H]3C[C@@H]2C2=CCOC2=O)cc1 | MRC5 | cell growth or viability, ATP luminescence |  | 25 µM, 72 h | cell death | -1.8% |
| CCCCOC(=O)N1CCN(C(=O)[C@H](CP(=O)(O)O)NC(=O)c2cc(N3CC[C@H](OC)C3)nc(-c3ccccc3)n2)CC1 |  |  | human, plasma | subcutaneous, 8 mg, 24 h, single dose | concentration | 0.4 ng/mL |
